From PubChem
A selection: hits, their analogues and other compounds. The true share with any hit is near 1.3%.
RAD54 branch = blocks human RAD54 Holliday junction branch migration. Q92698. FAM/BHQ fluorescence. inhibition, % at 10.4 µM. 360,000 tested, 0.14% active. AID 602329;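 active means mean normalized replicate activity at least 40 and at least half of replicates scoring 40 or more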;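 further: inhibitors cause a drop in the FAM fluorescence signal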
PAX8 inh HTS = lowers PAX8-driven luciferase in RMG-I cells. RMG-I TPO-luciferase reporter, SteadyGlo, 24 h. inhibition, % at 12.6 µM. 360,000 tested, 1.2% active;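 active means mean replicate inhibition at least 60% with every replicate also reaching 60%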;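 further: luciferase light reporting Pax8 driven TPO promoter activity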
RAD52 inh = RAD52 (human) annealing inhibition | P43351 | recombinant RAD52 DNA annealing, FRET fluorescence | inhibition, % at 18.7 µM | 360,000 tested, 0.46% active;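 active means every replicate showing at least 50% inhibition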
FN deposition inh = fibronectin deposition inhibition; AH1F fibroblasts, Alexa488-fibronectin deposition fluorescence, overnight; inhibition, % at 12.6 µM; 350,000 tested, 0.086% active; AID 743247;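 active means mean inhibition across replicates of 30% or more, regardless of how many single replicates reach that level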
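Measured by – fluorescence 485/525 nm · System – AH1F fibroblast monolayer, labelled fibronectin deposition · Amount – 10000 cells per well · Buffer or medium – serum-reduced DMEM (2% serum) · Doses – single dose, pinned · Also added – fluorescent fibronectin at 24 nM final · Schedule – 1 h cell attachment, overnight exposure to compound and label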
A number is an active result; 0 = inactive; - = not tested or not shown; ! = not confirmed by another sample.

SMILES	RAD54 branch	PAX8 inh HTS	RAD52 inh	FN deposition inh
C[C@@H]1CCCCO[C@H](CN(C)Cc2ccc(C(F)(F)F)cc2)[C@@H](C)CN([C@@H](C)CO)C(=O)c2cc(NS(=O)(=O)c3ccccc3)ccc2O1	0	88	0	0
Cc1cccc(C)c1NC(=S)Nc1c(C)n(C)n(-c2ccccc2)c1=O	-	76	0	0
COc1ccc(C(=O)c2c(N)sc3c2CCN(C)C3)cc1	0	0	0	0
C[C@@H]1CCCCO[C@H](CN(C)C(=O)Nc2ccc(C(F)(F)F)cc2)[C@H](C)CN([C@@H](C)CO)C(=O)c2cc(NS(=O)(=O)c3ccc(Cl)cc3)ccc2O1	0	89	0	-
COc1ccccc1S(=O)(=O)N(C)C[C@@H]1OCc2ccccc2-c2c(n(C)c3ccccc23)C(=O)N([C@H](C)CO)C[C@@H]1C	0	0	0	0
C[C@H](CO)N1C[C@H](C)[C@@H](CN(C)C(=O)Nc2ccc(C(F)(F)F)cc2)OCCCC[C@H](C)Oc2ccc(NS(=O)(=O)c3ccc(Cl)cc3)cc2C1=O	0	69	0	-
Cc1cccc(OCCCCCN2CCOCC2)c1C	0	0	0	0
OC[C@H]1[C@H](c2ccc(/C=C/c3ccccc3)cc2)[C@@H]2CN(Cc3ccncc3)CCCCN12	0	0	53.8	-
C[C@@H]1CCCCO[C@@H](CN(C)Cc2ccc(Cl)c(Cl)c2)[C@H](C)CN([C@H](C)CO)C(=O)c2cc(NC(=O)Nc3ccc(C(F)(F)F)cc3)ccc2O1	0	91	0	-
C[C@H]1CN([C@@H](C)CO)C(=O)c2ccccc2-c2ccccc2CO[C@H]1CN(C)S(=O)(=O)c1ccc(C(F)(F)F)cc1	0	102	0	0
COc1ccccc1CNc1nc(NCc2cccc(OC)c2OC)c2sccc2n1	0	0	0	0
O=C(C[C@H]1C[C@@H]2c3cc(NS(=O)(=O)c4ccc(F)cc4)ccc3O[C@@H]2[C@@H](CO)O1)NCc1ccc(Oc2ccccc2)cc1	0	101	0	-
CC(C)[C@@H]1COCc2cn(nn2)CCCCC(=O)N1	-	-	-	0
N#Cc1ccc(-c2ccc(C3[C@@H]4CN(Cc5ccccc5F)C[C@H]3N4)cc2)cc1 (some centres undefined)	-	0	84!	0
COc1cccc(Nc2nc(N)nc(CCl)n2)c1	0	97	0	0
COC(=O)c1nn(-c2ccc(OC)cc2)c(=O)cc1O	0	0	0	0
C[C@@H]1CN([C@H](C)CO)C(=O)c2cccc(NC(=O)NC3CCCCC3)c2O[C@@H]1CN(C)Cc1ccc(C(=O)Nc2ccccc2N)cc1	0	-	0	-
COc1ccc2[nH]c(C(=O)N/N=C/c3ccc(O)cc3O)cc2c1	0	85	0	-
CCC1C/C(=C\c2cccnc2)C(=O)/C(=C/c2cccnc2)C1 (centres undefined)	-	89	0	0
CC(O)Cn1c(=O)c2c(nc(Br)n2Cc2ccccc2)n(C)c1=O (centres undefined)	0	-	-	-
Cc1nc2cc(C(=O)O)ccc2n1C1CCCCC1	0	-	0	-
C[C@H]1CCCCO[C@H](CN(C)Cc2ccccc2)[C@@H](C)CN([C@@H](C)CO)C(=O)c2cc(NC(=O)Nc3ccc(F)cc3)ccc2O1	0	0	0	-
CC(=O)c1c(C)oc2ccc(N(C(C)=O)S(=O)(=O)c3ccc(F)cc3C)cc12	0	0	0	0
CC(C)=CCC/C(C)=C/CNC(=O)C[C@H]1C[C@H](C(=O)N2CCOCC2)[C@@]2(C)c3[nH]c4ccc(Cl)cc4c3CCN2C1=O	0	103.8	0	0
Cc1ccc(/C=C2\SC(=S)N(CCC(=O)N3CCCCC3)C2=O)cc1	0	0	0	0
SMILES	RAD54 branch	PAX8 inh HTS	RAD52 inh	FN deposition inh
Cc1nnc(NC(=O)CCS(=O)(=O)c2ccccc2)s1	0	0	0	0
Cn1cnc2nc(Cl)nc(Cl)c21	-	80	0	0
COc1ccc(S(=O)(=O)Nc2ccc3c(c2)C(=O)N([C@@H](C)CO)C[C@@H](C)[C@H](CN(C)Cc2ccc(Cl)c(Cl)c2)OCCCC[C@@H](C)O3)cc1	0	73	-	-
COc1ccc(C(=O)C(CN2CCCC2)c2ccccc2)cc1 (centres undefined)	0	-	-	0
C[C@@H]1CCCCO[C@H](CN(C)C(=O)C2CCCCC2)[C@H](C)CN([C@@H](C)CO)C(=O)c2cc(NC(=O)Nc3ccc(F)cc3)ccc2O1	0	0	0	-
COc1ccc(C(=O)CCS(=O)(=O)c2ccc(C)cc2)cc1OC	0	96	0	0
